Measured values from publication PMC4470787 (Clinical cancer research : an official journal of the …, 2015).
“Also recorded” adds a separate entry of the source.

Key:
[1] = system: relapsed/refractory acute lymphoblastic leukemia; experiment: Phase I/II study: response and survival with everolimus plus HyperCVAD; type: in vivo, human
[2] = system: pS6RP, p4EBP1 (Thr37/46), pAkt (Ser473); type: in vivo, human; settings: 5 of 8 tested samples; 24 h after first dose; both 5 mg and 10 mg dose levels
[3] = system: mTOR targets (S6RP pS235-S236, S6RP pS240-S244, 4EBP1) and Akt; experiment: Reverse phase protein array; type: in vivo, human
How it was run: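 Peripheral blood proteins from 10 patients (3 on 5 mg/day, 7 on 10 mg/day everolimus) were lysed as for western blots, taken before (C1D0) and 24 h after (C1D1) the first dose. The reverse phase protein array probed mTOR pS2448, p70S6K pT389, S6RP pS235-S236 and pS240-S244, 4EBP1 pS65 and pT37-T46, and Akt pS473 and pT308. Phospho/total ratios were compared between days 0 and 1.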

[4] = Everolimus whole blood pharmacokinetics; type: in vivo, human
How it was run: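 Patients with relapsed/refractory ALL took oral everolimus (5 or 10 mg/day, continuous from Cycle 1 Day 0) with HyperCVAD. Whole blood was collected in EDTA tubes 1, 2, 5, 8 and 24 h post-dose on Days 1 and 15 of Cycles 1 and 2 and held at 4°C. Drug levels were measured by validated HPLC-MS/MS with sirolimus internal standard. Cmax, Tmax, t1/2, Ke, CL, AUC0-∞ and V came from non-compartmental analysis.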

[5] = system: mTOR-sensitive, inflammation-associated and miR-21 target gene sets; type: in vivo, human
How it was run: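 Peripheral blood was sampled from 5 patients before (C1D0) and 24 h after (C1D1) the first oral everolimus dose. RNA was TRIzol-extracted, isopropanol-precipitated and 70% ethanol-washed, accepted at integrity number >7, and amplified/biotinylated via oligo(dT) reverse transcription and T7 transcription with biotin-UTP. It was hybridised to HumanHT-12 v4 bead chips and analysed by gene set enrichment analysis.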

[6] = system: patients with relapsed/refractory acute lymphoblastic leukemia
[7] = system: patients with relapsed or refractory hematologic malignancies; settings: phase I study at UT/MDACC; cited from earlier work
[8] = 1 of 24 patients, everolimus with HyperCVAD
[9] = all 24 patients, everolimus with HyperCVAD
[10] = patients in first salvage, everolimus with HyperCVAD
[11] = patients in second salvage and beyond, everolimus with HyperCVAD

CO[C@H]1C[C@@H]2CC[C@@H](C)[C@@](O)(O2)C(=O)C(=O)N2CCCC[C@H]2C(=O)O[C@H]([C@H](C)C[C@@H]2CC[C@@H](OCCO)[C@H](OC)C2)CC(=O)[C@H](C)/C=C(\C)[C@@H](O)[C@@H](OC)C(=O)[C@H](C)C[C@H](C)/C=C/C=C/C=C/1C [everolimus]
CR without platelet recovery (CRp) [1, 8]: 4%
CR without recovery of counts (CRi) [1, 8]: 4%
partial response (PR) ([1]; 2 of 24 patients, everolimus with HyperCVAD): 8%
response in T-ALL patients ([1]; 5 of 10 heavily pretreated T-ALL patients, everolimus with HyperCVAD): 50%
response in B-ALL patients ([1]; 5 of 13 patients (all CR), everolimus with HyperCVAD): 39%
complete remission (CR) ([1]; 6 of 24 patients, everolimus with HyperCVAD): 25%
response (CR/CRp) in first salvage ([1]; 7 of 11 patients, everolimus with HyperCVAD): 64%
responses beyond second salvage ([1]; 10 patients, everolimus with HyperCVAD): no responses
median OS ([1]; B-ALL patients, everolimus with HyperCVAD): 23 weeks
median OS ([1]; T-ALL patients, everolimus with HyperCVAD): 23 weeks
overall response rate (CR+CRp+CRi) [1, 9]: 33%
response noted (including PR) [1, 9]: 41%
no detectable MRD at response (multiparametric flow cytometry) ([1]; among patients who achieved CR/CRp/CRi): 5 of the 8
CRi in second salvage ([1]; everolimus with HyperCVAD): 1 of 3
median EFS [1, 10]: 22 weeks
median OS [1, 10]: 29 weeks
median EFS [1, 11]: 7 weeks
median OS [1, 11]: 15 weeks
complete cytogenetic response ([1]; responders with abnormal cytogenetics at diagnosis): 3 patients
samples with reduced phosphorylation of S6RP (western blot) [2]: 62%
phosphorylation of S6RP pS235-S236 (RPPA) ([3]; 10 patients, 1-sided paired t-test P=0.007): inhibited phosphorylation
phosphorylation of S6RP pS240-S244 (RPPA) ([3]; 10 patients, 1-sided paired t-test P=0.01): inhibited phosphorylation
phosphorylation of 4EBP1, Akt, or other proteins ([3]; 24 h after first dose): No significant decreases; also recorded: No statistically significant differences
phosphorylation of S6RP at pS235-S236 and pS240-S244 sites ([3]; everolimus 5 mg/day, RPPA and western blot): sufficiently blocked
degree of inhibition of proteins or phosphorylated forms, 5 mg/day vs 10 mg/day ([3]; including Akt targets cyclin D1, FOXO3A, PRAS40 and Mcl-1): did not differ
patients with elevation of PTEN levels by RPPA ([3]; of 10 patients with serial analysis): Five
AUC and Cmax at steady state (C1D15 and C2D0) versus literature ([4]; 10-mg/day dose): higher than in previous published studies
trough levels of everolimus, association ([4]; in vivo): not associated with response or toxicity
AUC and Cmax between everolimus 5 mg/day and 10 mg/day ([4]; whole blood): dose-proportional
expression of mTOR-sensitive genes induced by overexpression of Akt (GSEA) ([5]; 5 patients, C1D0 vs C1D1): significantly reduced
inflammation-associated genes (TNF, EGF, IL-6 induced) (GSEA) ([5]; 5 patients, C1D0 vs C1D1): similarly reduced
target genes of miR-21 (GSEA) ([5]; 5 patients, C1D0 vs C1D1): increased
patient samples with increased PTEN expression (microarray) ([5]; P=0.016): 4 of the 5
Cardiac: Pericardial effusion, G1/2 ([6]; human, in vivo): 0 N (%)
Cardiac: Pericardial effusion, G3/4 ([6]; human, in vivo): 2 (8) N (%)
Cardiac: Tachycardia, G1/2 ([6]; human, in vivo): 3 (13) N (%)
Cardiac: Tachycardia, G3/4 ([6]; human, in vivo): 1 (4) N (%)
Constitutional: Fatigue, G1/2 ([6]; human, in vivo): 13 (54) N (%)
Constitutional: Fatigue, G3/4 ([6]; human, in vivo): 0 N (%)
Constitutional: Headache, G1/2 ([6]; human, in vivo): 6 (25) N (%)
Constitutional: Headache, G3/4 ([6]; human, in vivo): 4 (17) N (%)
Gastrointestinal: Diarrhea, G1/2 ([6]; human, in vivo): 8 (33) N (%)
Gastrointestinal: Diarrhea, G3/4 ([6]; human, in vivo): 2 (8) N (%)
Gastrointestinal: Nausea, G1/2 ([6]; human, in vivo): 9 (38) N (%)
Gastrointestinal: Nausea, G3/4 ([6]; human, in vivo): 0 N (%)
Infection (one or more), G1/2 ([6]; human, in vivo): 0 N (%)
Infection (one or more), G3/4 ([6]; human, in vivo): 23 (96) N (%)
Metabolic: ALT/AST, G1/2 ([6]; human, in vivo): 14 (58) N (%)
Metabolic: ALT/AST, G3/4 ([6]; human, in vivo): 7 (29) N (%)
Metabolic: Bilirubin, G1/2 ([6]; human, in vivo): 14 (58) N (%)
Metabolic: Bilirubin, G3/4 ([6]; human, in vivo): 2 (8) N (%)
Metabolic: Hyperglycemia, G1/2 ([6]; human, in vivo): 7 (29) N (%)
Metabolic: Hyperglycemia, G3/4 ([6]; human, in vivo): 12 (50) N (%)
Mucositis/stomatitis, G1/2 ([6]; human, in vivo): 10 (42) N (%)
Mucositis/stomatitis, G3/4 ([6]; human, in vivo): 3 (13) N (%)
Pulmonary: Dyspnea, G1/2 ([6]; human, in vivo): 1 (4) N (%)
Pulmonary: Dyspnea, G3/4 ([6]; human, in vivo): 1 (4) N (%)
Pulmonary: Pleural effusions, G1/2 ([6]; human, in vivo): 1 (10) N (%)
Pulmonary: Pleural effusions, G3/4 ([6]; human, in vivo): 2 (8) N (%)
Renal: Renal insufficiency, G1/2 ([6]; human, in vivo): 0 N (%)
Renal: Renal insufficiency, G3/4 ([6]; human, in vivo): 4 (17) N (%)
Renal: Urinary retention, G1/2 ([6]; human, in vivo): 1 (4) N (%)
Renal: Urinary retention, G3/4 ([6]; human, in vivo): 0 N (%)
incidence of grade 3/4 hyperglycemia ([6]; human, in vivo): 50%
myelosuppression and neutropenia ([6]; human, in vivo): occurred in all 24 patients
maximum tolerated dose (MTD) of everolimus ([6]; in combination with HyperCVAD, 3+3 design): 5 mg/day
DLT at dose level 0 ([6]; in vivo): no documented first or second cycle DLT
pneumonitis ([6]; in vivo): No documented cases
tolerability of single-agent everolimus [7]: well tolerated at a dose of 10 mg daily
